Reference: ChEMBL document CHEMBL3232836, “Discovery of 4-anilino α-carbolines as novel Brk inhibitors” (Bioorg Med Chem Lett, 2014)
Each block holds one compound with its values, some of them ahead of it.

Legend:
[1] = target: Protein-tyrosine kinase 6 (Homo sapiens, UniProt Q13882); assay: Inhibition of Brk (unknown origin) using [gamma-33P]-ATP after 60 mins by scintillation counting
[2] = target: MAP kinase-activated protein kinase 3 (Homo sapiens, UniProt Q16644); assay: Inhibition of human MAPKAPK3
[3] = target: Serine/threonine-protein kinase pim-2 (Homo sapiens, UniProt Q9P1W9); assay: Inhibition of human PIM2
[4] = target: Serine/threonine-protein kinase PAK 3 (Homo sapiens, UniProt O75914); assay: Inhibition of human PAK3
[5] = Antiproliferative activity against human Hs 578T cells by sulfur rhodamine assay; type: functional
[6] = target: Serine/threonine-protein kinase 26 (Homo sapiens, UniProt Q9P289); assay: Inhibition of human MST4
[7] = target: RAC-gamma serine/threonine-protein kinase (Homo sapiens, UniProt Q9Y243); assay: Inhibition of human AKT3
Summary of the method: (§1)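 Radiometric kinase assay in FlashPlates. Test compound was added from a 10% DMSO solution and ATP from an aqueous solution. The reaction was stopped with 2% (v/v) phosphoric acid, and plates were aspirated and washed with water or 0.9% NaCl. ³³Pi incorporation was read on a microplate scintillation counter.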

[8] = target: MAP/microtubule affinity-regulating kinase 3 (Homo sapiens, UniProt P27448); assay: Inhibition of human MARK3; summary of the method: as §1
[9] = target: RAC-alpha serine/threonine-protein kinase (Homo sapiens, UniProt P31749); assay: Inhibition of human AKT1
[10] = target: Serine/threonine-protein kinase 24 (Homo sapiens, UniProt Q9Y6E0); assay: Inhibition of human MST3; summary of the method: as §1
[11] = target: Mitogen-activated protein kinase 1 (Homo sapiens, UniProt P28482); assay: Inhibition of human ERK2
[12] = target: Homeodomain-interacting protein kinase 3 (Homo sapiens, UniProt Q9H422); assay: Inhibition of human HIPK3
[13] = target: Homeodomain-interacting protein kinase 1 (Homo sapiens, UniProt Q86Z02); assay: Inhibition of human HIPK1
[14] = target: Mitogen-activated protein kinase 10 (Homo sapiens, UniProt P53779); assay: Inhibition of human JNK3
[15] = target: Serine/threonine-protein kinase Nek2 (Homo sapiens, UniProt P51955); assay: Inhibition of human NEK2
[16] = Inhibition of human MARK5
Myotonin-protein kinase = Myotonin-protein kinase (Homo sapiens, UniProt Q09013); assay: Inhibition of human DMPK
[17] = target: RAC-beta serine/threonine-protein kinase (Homo sapiens, UniProt P31751); assay: Inhibition of human AKT2
[18] = Antiproliferative activity against human BT549 cells by sulfur rhodamine assay; type: functional; conditions: BT-549
[19] = target: Serine/threonine-protein kinase MARK1 (Homo sapiens, UniProt Q9P0L2); assay: Inhibition of human MARK1
[20] = target: Serine/threonine-protein kinase VRK1 (Homo sapiens, UniProt Q99986); assay: Inhibition of human VRK1
[21] = target: Serine/threonine-protein kinase Nek1 (Homo sapiens, UniProt Q96PY6); assay: Inhibition of human NEK1
[22] = target: Tyrosine-protein kinase JAK3 (Homo sapiens, UniProt P52333); assay: Inhibition of human JAK3; summary of the method: as §1
[23] = target: Homeodomain-interacting protein kinase 2 (Homo sapiens, UniProt Q9H2X6); assay: Inhibition of human HIPK2
[24] = target: Mitogen-activated protein kinase 8 (Homo sapiens, UniProt P45983); assay: Inhibition of human JNK1
[25] = target: MAP kinase-activated protein kinase 5 (Homo sapiens, UniProt Q8IW41); assay: Inhibition of human MAPKAPK5
[26] = target: Serine/threonine-protein kinase PAK 1 (Homo sapiens, UniProt Q13153); assay: Inhibition of human PAK1
MCF7 = assay: Antiproliferative activity against human MCF7 cells by sulfur rhodamine assay; type: functional
[27] = target: Glycogen synthase kinase-3 beta (Homo sapiens, UniProt P49841); assay: Inhibition of human GSK3beta
[28] = target: Mitogen-activated protein kinase 3 (Homo sapiens, UniProt P27361); assay: Inhibition of human ERK1; summary of the method: as §1
[29] = target: Serine/threonine-protein kinase PAK 2 (Homo sapiens, UniProt Q13177); assay: Inhibition of human PAK2; summary of the method: as §1
[30] = target: Calcium/calmodulin-dependent protein kinase type IV (Homo sapiens, UniProt Q16566); assay: Inhibition of human CAMK4
[31] = target: Proto-oncogene tyrosine-protein kinase Src (Homo sapiens, UniProt P12931); assay: Inhibition of human Src

Chain of Protein-tyrosine kinase 6 (Q13882 whole entry): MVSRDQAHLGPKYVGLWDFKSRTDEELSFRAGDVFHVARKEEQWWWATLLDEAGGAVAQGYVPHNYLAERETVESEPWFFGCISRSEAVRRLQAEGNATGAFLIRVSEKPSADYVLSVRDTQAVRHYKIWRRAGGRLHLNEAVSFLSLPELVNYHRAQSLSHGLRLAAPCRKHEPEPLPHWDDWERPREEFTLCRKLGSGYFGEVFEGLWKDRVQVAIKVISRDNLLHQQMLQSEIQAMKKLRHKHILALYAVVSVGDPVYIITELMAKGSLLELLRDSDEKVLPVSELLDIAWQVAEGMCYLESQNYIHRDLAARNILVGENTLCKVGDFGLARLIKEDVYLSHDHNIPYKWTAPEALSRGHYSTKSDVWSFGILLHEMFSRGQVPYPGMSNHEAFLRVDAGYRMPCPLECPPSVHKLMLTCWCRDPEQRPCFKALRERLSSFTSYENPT
Chain of Serine/threonine-protein kinase Nek2 (P51955 whole entry): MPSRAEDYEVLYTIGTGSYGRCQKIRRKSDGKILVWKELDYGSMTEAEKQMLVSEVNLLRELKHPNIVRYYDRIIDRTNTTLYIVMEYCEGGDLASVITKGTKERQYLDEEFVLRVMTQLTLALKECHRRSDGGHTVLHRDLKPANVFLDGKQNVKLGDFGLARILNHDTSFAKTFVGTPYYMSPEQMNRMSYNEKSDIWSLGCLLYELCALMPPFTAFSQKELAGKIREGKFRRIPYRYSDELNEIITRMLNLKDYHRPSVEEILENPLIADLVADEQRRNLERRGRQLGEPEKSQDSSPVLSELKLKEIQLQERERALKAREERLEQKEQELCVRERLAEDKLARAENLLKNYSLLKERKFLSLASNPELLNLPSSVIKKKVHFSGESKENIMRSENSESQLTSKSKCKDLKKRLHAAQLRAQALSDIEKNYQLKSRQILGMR
Chain of RAC-gamma serine/threonine-protein kinase (Q9Y243 whole entry): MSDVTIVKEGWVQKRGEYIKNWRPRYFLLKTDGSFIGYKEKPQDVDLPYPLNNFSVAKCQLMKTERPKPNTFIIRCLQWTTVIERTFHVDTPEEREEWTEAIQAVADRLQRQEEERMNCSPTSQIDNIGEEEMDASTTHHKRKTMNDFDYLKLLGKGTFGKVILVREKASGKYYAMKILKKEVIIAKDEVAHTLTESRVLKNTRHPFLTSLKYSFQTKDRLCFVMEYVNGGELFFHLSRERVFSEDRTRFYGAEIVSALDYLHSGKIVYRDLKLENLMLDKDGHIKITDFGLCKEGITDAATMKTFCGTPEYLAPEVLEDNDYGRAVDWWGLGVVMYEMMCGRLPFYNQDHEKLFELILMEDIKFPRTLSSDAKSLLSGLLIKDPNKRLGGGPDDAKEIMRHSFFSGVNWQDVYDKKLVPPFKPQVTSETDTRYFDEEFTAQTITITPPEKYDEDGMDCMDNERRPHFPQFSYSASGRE
Chain of MAP kinase-activated protein kinase 3 (Q16644 whole entry): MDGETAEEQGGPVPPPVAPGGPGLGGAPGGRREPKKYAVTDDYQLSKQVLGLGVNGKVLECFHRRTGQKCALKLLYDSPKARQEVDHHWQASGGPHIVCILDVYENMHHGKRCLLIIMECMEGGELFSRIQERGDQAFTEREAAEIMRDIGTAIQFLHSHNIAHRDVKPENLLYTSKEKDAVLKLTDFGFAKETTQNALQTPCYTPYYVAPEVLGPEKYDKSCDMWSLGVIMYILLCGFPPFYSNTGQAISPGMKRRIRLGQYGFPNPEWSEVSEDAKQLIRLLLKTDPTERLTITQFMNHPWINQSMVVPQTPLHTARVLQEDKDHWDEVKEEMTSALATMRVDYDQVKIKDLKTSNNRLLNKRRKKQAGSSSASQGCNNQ
Chain of Serine/threonine-protein kinase PAK 1 (Q13153 whole entry): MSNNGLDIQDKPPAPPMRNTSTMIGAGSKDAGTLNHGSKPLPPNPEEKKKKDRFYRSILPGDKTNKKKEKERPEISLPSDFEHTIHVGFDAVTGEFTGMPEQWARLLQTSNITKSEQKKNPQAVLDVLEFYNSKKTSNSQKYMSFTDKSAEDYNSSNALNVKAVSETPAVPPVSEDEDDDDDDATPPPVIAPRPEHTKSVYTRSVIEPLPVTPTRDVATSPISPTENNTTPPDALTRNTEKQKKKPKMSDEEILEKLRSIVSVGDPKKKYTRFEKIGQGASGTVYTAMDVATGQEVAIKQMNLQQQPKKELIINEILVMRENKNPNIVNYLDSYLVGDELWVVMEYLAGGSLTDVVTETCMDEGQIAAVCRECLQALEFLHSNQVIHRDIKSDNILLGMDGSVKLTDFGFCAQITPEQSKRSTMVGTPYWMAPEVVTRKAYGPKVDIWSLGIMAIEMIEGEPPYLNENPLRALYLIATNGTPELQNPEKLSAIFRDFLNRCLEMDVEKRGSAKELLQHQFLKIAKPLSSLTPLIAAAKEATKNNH
Chain of Serine/threonine-protein kinase MARK1 (Q9P0L2 whole entry): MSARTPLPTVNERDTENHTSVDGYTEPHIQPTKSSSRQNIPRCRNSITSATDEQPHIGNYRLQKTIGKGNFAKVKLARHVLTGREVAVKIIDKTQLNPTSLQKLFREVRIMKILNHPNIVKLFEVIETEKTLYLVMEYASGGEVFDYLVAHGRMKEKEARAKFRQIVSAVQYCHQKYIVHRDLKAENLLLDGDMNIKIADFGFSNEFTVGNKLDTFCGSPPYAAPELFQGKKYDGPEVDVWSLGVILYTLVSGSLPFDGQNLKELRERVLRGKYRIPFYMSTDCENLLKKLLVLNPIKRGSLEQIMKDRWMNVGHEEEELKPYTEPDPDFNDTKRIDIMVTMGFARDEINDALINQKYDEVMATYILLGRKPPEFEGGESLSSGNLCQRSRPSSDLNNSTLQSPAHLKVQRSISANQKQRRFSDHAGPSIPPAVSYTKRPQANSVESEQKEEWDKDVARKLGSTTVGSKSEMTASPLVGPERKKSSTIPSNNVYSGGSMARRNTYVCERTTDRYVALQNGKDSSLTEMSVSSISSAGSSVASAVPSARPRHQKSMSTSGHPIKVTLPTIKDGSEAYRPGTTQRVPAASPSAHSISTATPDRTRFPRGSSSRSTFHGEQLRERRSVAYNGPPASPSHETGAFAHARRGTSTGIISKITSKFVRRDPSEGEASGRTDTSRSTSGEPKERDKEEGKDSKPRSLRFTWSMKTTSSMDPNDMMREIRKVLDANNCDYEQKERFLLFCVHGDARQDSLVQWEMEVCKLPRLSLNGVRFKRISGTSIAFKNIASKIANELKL
Chain of Calcium/calmodulin-dependent protein kinase type IV (Q16566 whole entry): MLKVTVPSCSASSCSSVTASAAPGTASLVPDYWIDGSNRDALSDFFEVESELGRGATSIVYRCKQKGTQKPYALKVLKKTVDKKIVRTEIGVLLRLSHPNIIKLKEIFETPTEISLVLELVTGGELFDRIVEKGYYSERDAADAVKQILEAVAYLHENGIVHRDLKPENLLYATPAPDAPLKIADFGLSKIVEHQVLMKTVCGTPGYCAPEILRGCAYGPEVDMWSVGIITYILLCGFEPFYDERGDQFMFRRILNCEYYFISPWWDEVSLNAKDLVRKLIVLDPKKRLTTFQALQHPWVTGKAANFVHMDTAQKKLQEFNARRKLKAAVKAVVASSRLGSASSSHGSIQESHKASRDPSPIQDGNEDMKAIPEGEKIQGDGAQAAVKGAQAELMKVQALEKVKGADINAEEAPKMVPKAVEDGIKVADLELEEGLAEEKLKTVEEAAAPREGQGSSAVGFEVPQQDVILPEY
Chain of RAC-alpha serine/threonine-protein kinase (P31749 whole entry): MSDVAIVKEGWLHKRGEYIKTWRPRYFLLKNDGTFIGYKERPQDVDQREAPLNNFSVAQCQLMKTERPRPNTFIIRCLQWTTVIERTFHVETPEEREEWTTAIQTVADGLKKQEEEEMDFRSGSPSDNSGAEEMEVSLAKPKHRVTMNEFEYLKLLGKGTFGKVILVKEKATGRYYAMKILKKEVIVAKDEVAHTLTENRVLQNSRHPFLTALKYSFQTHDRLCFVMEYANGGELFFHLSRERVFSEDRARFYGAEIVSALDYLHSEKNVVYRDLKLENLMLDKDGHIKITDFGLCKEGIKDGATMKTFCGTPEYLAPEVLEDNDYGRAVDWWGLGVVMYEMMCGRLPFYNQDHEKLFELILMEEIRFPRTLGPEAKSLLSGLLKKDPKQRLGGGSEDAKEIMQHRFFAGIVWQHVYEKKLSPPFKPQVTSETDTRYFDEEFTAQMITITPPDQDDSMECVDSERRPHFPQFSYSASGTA
Chain of Serine/threonine-protein kinase pim-2 (Q9P1W9 whole entry): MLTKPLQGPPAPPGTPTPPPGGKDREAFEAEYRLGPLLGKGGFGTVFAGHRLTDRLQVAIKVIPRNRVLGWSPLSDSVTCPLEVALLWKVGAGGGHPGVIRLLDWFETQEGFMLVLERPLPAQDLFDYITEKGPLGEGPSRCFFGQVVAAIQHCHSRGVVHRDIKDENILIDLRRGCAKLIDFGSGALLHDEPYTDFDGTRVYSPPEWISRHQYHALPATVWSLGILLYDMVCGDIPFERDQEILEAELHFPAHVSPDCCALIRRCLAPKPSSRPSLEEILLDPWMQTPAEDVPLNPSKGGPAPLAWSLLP
Chain of Mitogen-activated protein kinase 8 (P45983 whole entry): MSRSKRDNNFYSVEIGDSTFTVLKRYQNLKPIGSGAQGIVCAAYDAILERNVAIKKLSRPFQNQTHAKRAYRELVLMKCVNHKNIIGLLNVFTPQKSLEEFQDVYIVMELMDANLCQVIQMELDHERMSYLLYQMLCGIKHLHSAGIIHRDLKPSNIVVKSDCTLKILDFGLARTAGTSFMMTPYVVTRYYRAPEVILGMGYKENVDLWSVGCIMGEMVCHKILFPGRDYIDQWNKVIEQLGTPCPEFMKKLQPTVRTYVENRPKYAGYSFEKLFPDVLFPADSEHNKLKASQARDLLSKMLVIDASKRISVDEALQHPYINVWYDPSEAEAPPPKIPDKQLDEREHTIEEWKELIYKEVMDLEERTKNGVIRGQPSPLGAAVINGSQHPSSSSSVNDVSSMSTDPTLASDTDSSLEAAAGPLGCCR

IC50 [1]: Not Active
SMILES: Clc1ccc(Nc2ccnc3[nH]c4ccccc4c23)cc1

IC50 ([1]; read-out: IC50): 0.154 µM
SMILES: CCOc1cc(Nc2ccnc3[nH]c4ccccc4c23)ccc1Br

IC50 [2]: > 10 µM | IC50 [3]: > 10 µM | IC50 [4]: > 10 µM | IC50 [6]: > 10 µM | IC50 [7]: > 10 µM | IC50 [8]: > 10 µM | IC50 [9]: > 10 µM | IC50 [10]: > 10 µM | IC50 [11]: > 10 µM | IC50 [12]: > 10 µM | IC50 [13]: > 10 µM | IC50 [14]: > 10 µM | IC50 [15]: > 10 µM | IC50 [16]: > 10 µM | IC50 (Myotonin-protein kinase): > 10 µM | IC50 [17]: > 10 µM | IC50 [19]: > 10 µM | IC50 [20]: > 10 µM | IC50 [21]: > 10 µM | IC50 [22]: > 10 µM | IC50 [23]: > 10 µM | IC50 [24]: > 10 µM | IC50 [25]: > 10 µM | IC50 [26]: > 10 µM | GI50 (MCF7): 0.99 µM | IC50 [27]: > 10 µM | IC50 [28]: > 10 µM | IC50 [29]: > 10 µM | IC50 [30]: > 10 µM | IC50 [31]: 3.04 µM | IC50 ([1]; read-out: IC50): 0.00315 µM
SMILES: Oc1cccc(Nc2ccnc3[nH]c4ccccc4c23)c1
GI50 [5]: 1.02 µM | GI50 [18]: 1.58 µM

GI50 (MCF7): 8.12 µM | IC50 ([1]; read-out: IC50): 0.0695 µM
SMILES: Fc1ccc(Nc2ccnc3[nH]c4ccccc4c23)cc1Cl
GI50 [5]: 10.2 µM | GI50 [18]: > 100 µM

IC50 [1]: Not Active
SMILES: Cc1ccccc1Nc1ccnc2[nH]c3ccccc3c12

IC50 ([1]; read-out: IC50): 0.155 µM
SMILES: CCOc1cccc(Nc2ccnc3[nH]c4ccccc4c23)c1

IC50 ([1]; read-out: IC50): 0.00475 µM
SMILES: Clc1cccc(Nc2ccnc3[nH]c4ccccc4c23)c1

IC50 ([1]; read-out: IC50): 0.19 µM
SMILES: COc1ccc(Nc2ccnc3[nH]c4ccccc4c23)cc1

IC50 ([1]; read-out: IC50): 0.00441 µM
SMILES: COc1cc(Nc2ccnc3[nH]c4ccccc4c23)ccc1Br

IC50 [1]: Not Active
SMILES: COc1cccc(Nc2ccnc3[nH]c4ccccc4c23)c1

IC50 ([1]; read-out: IC50): 0.0594 µM
SMILES: FC(F)(F)c1cccc(Nc2ccnc3[nH]c4ccccc4c23)c1

IC50 [1]: Not Active
SMILES: CSc1cccc(Nc2ccnc3[nH]c4ccccc4c23)c1

IC50 ([1]; read-out: IC50): 0.00565 µM
SMILES: O=[N+]([O-])c1cccc(Nc2ccnc3[nH]c4ccccc4c23)c1

IC50 ([1]; read-out: IC50): 0.0756 µM
SMILES: Cc1ccc(Nc2ccnc3[nH]c4ccccc4c23)cc1Cl

IC50 ([1]; read-out: IC50): 0.0534 µM
SMILES: Clc1cc(Cl)cc(Nc2ccnc3[nH]c4ccccc4c23)c1
